In ChEMBL document CHEMBL1145749, “Inhibition of human immunodeficiency virus reverse transcriptase by synadenol triphosphate and its E-isomer” (J Med Chem, 2003):

Experiments:
[1] = target: Human immunodeficiency virus type 1 reverse transcriptase (Human immunodeficiency virus 1, UniProt Q72547); experiment: Inhibitory activity against HIV-1 Reverse transcriptase wild-type (RT wt)
Procedure, shortened: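 Recombinant HIV-1 RT (wild-type, M184V or M184I) was expressed in E. coli JM109 with 1 mM IPTG for 5 h, then purified on Q and SP columns to >90% purity. Assay used MS2 RNA/22A DNA primer in 50 mM Tris-HCl pH 7.8, 6 mM MgCl2, 150 mM KCl and 0.01% Triton X-100. Synthesis was distributive, with [3H]dATP as the only nucleotide, at 37 °C. Timed aliquots were spotted on DE81 and counted by scintillation. Ki came from the abscissa intercept of the Lineweaver–Burk replot. Ratio was Ki over dATP Km.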

[2] = target: Human immunodeficiency virus type 1 reverse transcriptase (Human immunodeficiency virus 1, UniProt Q72547, M184I); experiment: Inhibitory activity against HIV-1 reverse transcriptase (RT M184I)
Procedure, shortened: (§1)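 Recombinant HIV-1 RT M184V or M184I was expressed in E. coli JM109 (1 mM IPTG, 5 h), purified over Q and SP columns to >90%. The template-primer was MS2 RNA/22A DNA in 50 mM Tris-HCl pH 7.8, 6 mM MgCl2, 150 mM KCl, 0.01% Triton X-100, with [3H]dATP as the sole nucleotide (distributive mode). Reactions were enzyme-started at 37 °C and sampled 4–5 times onto DE81 filters. Ki came from the abscissa intercept of the Lineweaver–Burk replot.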

[3] = target: Human immunodeficiency virus type 1 reverse transcriptase (Human immunodeficiency virus 1, UniProt Q72547, M184V); experiment: Inhibitory activity against HIV-1 reverse transcriptase (RT M184V); procedure, shortened: as §1

Ki [1] [nM] | SMILES | Ki [2] [nM] | Ki [3] [nM]
320 | Nc1ncnc2c1ncn2/C=C1/CC1COP(=O)(O)OP(=O)(O)OP(=O)(O)O (stereo not given) | – | –
10000 | Nc1ncnc2c1ncn2/C=C1\CC1COP(=O)(O)OP(=O)(O)OP(=O)(O)O (stereo not given) | – | –

SMILES | Ki [1] [nM] | Ki [2] [nM] | Ki [3] [nM]
Nc1ncnc2c1ncn2[C@H]1CC[C@@H](COP(=O)(O)OP(=O)(O)OP(=O)(O)O)O1 [DDA-TRIPHOSPHATE] | 510 | 1200 | 500
